# Measurements as given in ChEMBL document CHEMBL3612041, “Combating highly resistant emerging pathogen Mycobacterium abscessus and Mycobacterium tuberculosis with novel salicylanilide esters and carbamates” (Eur J Med Chem, 2015).
# How the values were obtained:
# [1] = Solubility of the compound in RPMI-1640/Sula media by spectrophotometric analysis; type: physicochemical
# Method in brief: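 Solubility measured under assay conditions in RPMI and Sula media with 1 v/v% DMSO. Undissolved compound removed on a PVDF filter. 120 µL filtrate mixed with 80 µL acetonitrile, and concentration measured spectrophotometrically.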
# [2] = test system: Mycobacteroides abscessus; assay: Antimycobacterial activity against Mycobacterium abscessus ATCC 19977 after 7 days by serial dilution method; type: functional
# Method in brief: (§1)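 Serial dilution in in-house Sula semisynthetic medium, pH 6.5. Compounds added as DMSO solutions at 10 doses, final 0.05–100 µg/mL. Incubation at 37 °C, 7 days for M. abscessus and 28 days for M. tuberculosis strains. MIC taken as the lowest concentration giving visible growth inhibition, confirmed by CFU on drug-free Löwenstein-Jensen medium after further equal incubation. Repeated at least twice.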
# [3] = test system: Mycobacterium tuberculosis; assay: Antimycobacterial activity against Mycobacterium tuberculosis H37Rv ATCC 27294 after 28 days by serial dilution method; type: functional; settings: for MIC: Mycobacterium tuberculosis, H37Rv ATCC 27294, 672 h; method in brief: as §1
# MONO-MAC-6 = assay: Cytostatic activity against human MONO-MAC-6 cells assessed as cell viability after 16 hrs by MTT assay; type: cell-based; settings: MONO-MAC-6, 16 h
# Method in brief: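 MonoMac6 cells kept in RPMI-1640 with 10% FCS, 2 mM L-glutamine and gentamycin at 37 °C, 5% CO2. Cells plated 10⁵ per well and treated after 24 h for 16 h in serum-free RPMI (1.0 v/v% DMSO), 5×10⁻² to 10² µM. MTT at 367 µg/mL final for 3.5 h, crystals dissolved in DMSO, OD540 minus OD620. Cytotoxicity % versus untreated control fitted sigmoidally for IC50. Two independent experiments, 4–8 parallels.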
# [4] = Selectivity index, ratio of IC50 for human MONO-MAC-6 cells to MIC for Mycobacterium abscessus ATCC 19977; type: toxicity; settings: read-out: Selectivity Index
# [5] = Selectivity index, ratio of IC50 for human MONO-MAC-6 cells to MIC for Mycobacterium tuberculosis H37Rv ATCC 27294; type: toxicity; settings: read-out: Selectivity Index
# [6] = test system: Mycobacteroides abscessus; assay: Potency index, ratio of ciprofloxacin MIC to compound MIC for Mycobacterium abscessus ATCC 19977; type: functional
# [7] = test system: Mycobacteroides abscessus; assay: Potency index, ratio of gentamicin MIC to compound MIC for Mycobacterium abscessus ATCC 19977; type: functional
# [8] = Retention time of the compound in serum-free RPMI-1640 medium containing 10% DMSO at 0.5 mg/ml after 5 hrs by RP-HPLC analysis; type: physicochemical
# Method in brief: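 Stability in serum-free RPMI-1640 with 10% DMSO at 0.5 mg/ml, monitored by RP-HPLC on a C18 column. Gradient of 0.1% TFA water/acetonitrile-water, 1 ml/min, ambient temperature. Peaks identified by ESI-MS.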
# [9] = Drug level in serum-free RPMI-1640 medium treated with [4-bromo-2-[[4-(trifluoromethyl)phenyl]carbamoyl]phenyl] 5-chloropyrazine-2-carboxylate at 0.75 mg/ml after 29 hrs by ESI-MS spectra analysis; type: physicochemical
# [10] = Mycobacteroides abscessus, ATCC 19977, 168 h
Molecule,solubility [1] [µM],Activity [2] [CFU],"MIC [2, 10] [µM]",Activity [3] [CFU],MIC [3] [µM],IC50 (MONO-MAC-6) [µM],selectivity ratio [4],selectivity ratio [5],Ratio [6],Ratio [7],MIC [2] [µM],Retention_time [8] [min],Drug metabolism [9]
O=C(NCCCCl)Oc1ccc(Cl)cc1C(=O)Nc1ccc(C(=O)c2ccccc2)cc1,< 50,0,42.5,3,8.5,16.1,0.4,1.9,,,,,
O=C(Nc1ccc(Cl)c(Cl)c1)c1cc(Br)ccc1O,< 100,0,7,2,1.4,3.5,0.5,2.5,,,,,
O=C(Oc1ccc(Br)cc1C(=O)Nc1ccc(Cl)c(Cl)c1)c1cnc(Cl)cn1,< 100,0,1,1,2,5.7,5.7,2.9,,,,,
O=C(NCCCl)Oc1ccc(Br)cc1C(=O)Nc1ccc(Cl)c(Cl)c1,< 50,0,0.2,2,0.2,6.9,34.5,34.5,15,53,,,
O=C(NCCCCl)Oc1ccc(Cl)cc1C(=O)Nc1ccc(C(F)(F)F)cc1,< 50,0,0.2,1,0.5,8.8,44,17.6,15,53,,,
O=C(NCCCl)Oc1ccc(Cl)cc1C(=O)Nc1ccc(Cl)c(Cl)c1,< 50,0,1.2,2,1.2,4.6,3.8,3.8,,,,,
O=C(NCCCCl)Oc1ccc(Br)cc1C(=O)Nc1ccc(Cl)c(Cl)c1,< 50,0,2.1,2,0.4,9.5,4.5,23.8,,,,,
O=C(O)c1cn(C2CC2)c2cc(N3CCNCC3)c(F)cc2c1=O [CIPROFLOXACIN],,,3,,,,,,,,,,
CCCNC(=O)Oc1ccc(Cl)cc1C(=O)Nc1ccc(C(=O)c2ccccc2)cc1,< 50,0,22.9,3,9.2,18.7,0.8,2,,,,,
O=C(Oc1ccc(Cl)cc1C(=O)Nc1ccc(Cl)c(Cl)c1)c1cnc(Cl)cn1,< 100,0,1.1,10,1.1,10.1,9.2,9.2,,,,,
O=C(c1ccccc1)c1ccc(NC(=O)c2cc(Br)ccc2O)cc1,< 50,0,25.3,2,12.7,21.8,0.9,1.7,,,,,
GENTAMICIN,,,,,,,,,,,10.5,,
CCCNC(=O)Oc1ccc(Cl)cc1C(=O)Nc1ccc(Cl)c(Cl)c1,< 50,0,1.3,0,0.2,7,5.4,35,,,,,
O=C(O)c1cnc(Cl)cn1,< 500,,> 633,,> 633,,,,,,,12.3,metabolite_detected
O=C(NCCCl)Oc1ccc(Br)cc1C(=O)Nc1ccc(C(F)(F)F)cc1,< 50,0,4.3,0,0.4,9.3,2.2,23.3,,,,,
O=C(NCCCl)Oc1ccc(Cl)cc1C(=O)Nc1ccc(C(F)(F)F)cc1,< 50,0,1.2,1,0.5,7.6,6.3,15.2,,,,,
O=C(NCCCCl)Oc1ccc(Br)cc1C(=O)Nc1ccc(C(=O)c2ccccc2)cc1,< 50,0,38.9,2,8.7,12.6,0.3,1.4,,,,,
O=C(NCCCl)Oc1ccc(Cl)cc1C(=O)Nc1ccc(C(=O)c2ccccc2)cc1,< 50,0,43.6,2,8.7,37.8,0.9,4.3,,,,,
O=C(NCCCl)Oc1ccc(Br)cc1C(=O)Nc1ccc(C(=O)c2ccccc2)cc1,< 50,0,40,2,8,24.9,0.6,3.1,,,,,
O=C(NCCCCl)Oc1ccc(Cl)cc1C(=O)Nc1ccc(Cl)c(Cl)c1,< 50,0,1.2,0,2.3,2.5,2.1,1.1,,,,,
O=C(Nc1ccc(Cl)c(Cl)c1)c1cc(Cl)ccc1O,< 100,0,3.2,2,1.6,3.6,1.1,2.3,,,,,
O=C(Nc1ccc(C(F)(F)F)cc1)c1cc(Cl)ccc1O,,0,3.2,0,1.6,5.3,,,,,,,
O=C(c1ccccc1)c1ccc(NC(=O)c2cc(Cl)ccc2O)cc1,< 50,0,28.5,3,14.2,48,1.7,3.4,,,,,
O=C(Oc1ccc(Cl)cc1C(=O)Nc1ccc(C(F)(F)F)cc1)c1cnc(Cl)cn1,< 100,0,5.5,3,1.1,1.1,0.2,1,,,,,
NNC(=O)c1ccncc1 [ISONIAZID],,26,292,0,1.17,,,,,,,,
